Here are results for four compounds from ChEMBL document CHEMBL1629545, “A morpholino oligomer targeting highly conserved internal ribosome entry site sequence is able to inhibit multiple species of picornavirus” (Antimicrob Agents Chemother, 2008).

For one data set, the system named is Vero. Put plainly: Cytotoxicity against African green monkey Vero cells at 10 uM after 24 hrs by MTS assay. The class given is cell-based. Conditions: chlorocebus sabaeus.
In data set [1] the test system is HeLa. As to the kind of experiment: Cytotoxicity against human HeLa cells 10 uM after 24 hrs by MTS assay. The class given is cell-based. An outline of the steps:
(§1)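 HeLa cells at ~80% confluence, uninfected, exposed to 1–100 μM PPMO or water (mock) in serum-free DMEM-F-12 (1:1) for 24 h. MTS reagent was added for 4 h and absorbance read at 492 nm. Viability was expressed as percent of water-treated cells (set to 100%), averaged over 12 wells.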
On the technique in general: Formazan colour is commonly taken as a measure of viable cells.

The subject of a further data set is Poliovirus 1. Put plainly: Antiviral activity against Human poliovirus type 1 infected in Human HeLa cell assessed as inhibition of translation at 10 ug/ml by luciferase reporter gene assay. The class given is functional, organism-based. An outline of the steps: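 In-cell translation control: HeLa cells electroporated with 20 μg PV1-Luc replicon RNA were placed in medium with 10 μg/ml puromycin at 37°C in 5% CO2. Luciferase in lysates was read by luminometer at hourly time points after transfection. Two experiments were averaged.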
Background: A reporter such as luciferase makes a cellular process visible.

The test system of the next data set is SK-N-MC. Put plainly: Cytotoxicity against human SK-N-MC cell at 10 uM after 24 hrs by MTS assay. The class given is cell-based.
The test system of data set [2] is HeLa. As to the kind of experiment: Cytotoxicity against human HeLa cells at 10 uM by MTS assay. The class given is cell-based. In short, it runs like this: as §1

The source made the active and inactive calls. The rule behind the calls is not given here.

For `Cc1cn([C@H]2CN(P(=O)(OC[C@@H]3CN(P(=O)(OC[C@@H]4CN(P(=O)(OC[C@@H]5CN(P(=O)(OC[C@@H]6CNC[C@H](n7cnc8c(N)ncnc87)O6)N(C)C)C[C@H](n6cnc7c(N)ncnc76)O5)N(C)C)C[C@H](n5cc(C)c(=O)[nH]c5=O)O4)N(C)C)C[C@H](n4cc(C)c(=O)[nH]c4=O)O3)N(C)C)C[C@@H](COP(=O)(N(C)C)N3C[C@@H](COP(=O)(N(C)C)N4C[C@@H](COP(=O)(N(C)C)N5C[C@@H](COP(=O)(N(C)C)N6C[C@@H](COP(=O)(N(C)C)N7C[C@@H](COP(=O)(N(C)C)N8C[C@@H](COP(=O)(N(C)C)N9C[C@@H](COP(=O)(N(C)C)N%10C[C@@H](COP(=O)(N(C)C)N%11C[C@@H](COP(=O)(N(C)C)N%12C[C@@H](COP(=O)(N(C)C)N%13C[C@@H](COP(=O)(N(C)C)N%14C[C@@H](COP(=O)(N(C)C)N%15C[C@@H](COP(=O)(N(C)C)N%16C[C@@H](COP(=O)(N(C)C)N%17C[C@@H](COP(=O)(N(C)C)N%18C[C@@H](COP(=O)(N(C)C)N%19C[C@@H](COP(=O)(N(C)C)N%20C[C@@H](COP(=O)(N(C)C)N%21C[C@@H](COP(=O)(N(C)C)N%22CCN(C(=O)CCNC(=O)CCCCCNC(=O)[C@H](CCCNC(=N)N)NC(=O)CCCCCNC(=O)[C@H](CCCNC(=N)N)NC(=O)[C@H](CCCNC(=N)N)NC(=O)CCCCCNC(=O)[C@H](CCCNC(=N)N)NC(=O)[C@H](CCCNC(=N)N)NC(=O)CCCCCNC(=O)[C@H](CCCNC(=N)N)NC(=O)[C@H](CCCNC(=N)N)NC(=O)CCCCCNC(=O)[C@@H](N)CCCNC(=N)N)CC%22)O[C@@H](n%22cnc%23c(=O)[nH]c(N)nc%23%22)C%21)O[C@@H](n%21cnc%22c(=O)[nH]c(N)nc%22%21)C%20)O[C@@H](n%20cc(C)c(=O)[nH]c%20=O)C%19)O[C@@H](n%19cnc%20c(N)ncnc%20%19)C%18)O[C@@H](n%18ccc(N)nc%18=O)C%17)O[C@@H](n%17cnc%18c(N)ncnc%18%17)C%16)O[C@@H](n%16cnc%17c(N)ncnc%17%16)C%15)O[C@@H](n%15ccc(N)nc%15=O)C%14)O[C@@H](n%14ccc(N)nc%14=O)C%13)O[C@@H](n%13ccc(N)nc%13=O)C%12)O[C@@H](n%12ccc(N)nc%12=O)C%11)O[C@@H](n%11cc(C)c(=O)[nH]c%11=O)C%10)O[C@@H](n%10cnc%11c(=O)[nH]c(N)nc%11%10)C9)O[C@@H](n9cc(C)c(=O)[nH]c9=O)C8)O[C@@H](n8cnc9c(=O)[nH]c(N)nc98)C7)O[C@@H](n7ccc(N)nc7=O)C6)O[C@@H](n6cc(C)c(=O)[nH]c6=O)C5)O[C@@H](n5cnc6c(=O)[nH]c(N)nc65)C4)O[C@@H](n4cc(C)c(=O)[nH]c4=O)C3)O2)c(=O)[nH]c1=O` (stereo partly specified), the Activity result is “Non-toxic” in the data set on Vero, “Toxic” with HeLa [1], “Non-toxic” with SK-N-MC and “Non-toxic” with HeLa [2]. Also, in the data set with Poliovirus 1, the outcome was inactive.

Turning to `COc1ccc(C[C@H](N)C(=O)N[C@H]2[C@@H](O)[C@H](n3cnc4c(N(C)C)ncnc43)O[C@@H]2CO)cc1`, in the data set on Poliovirus 1, the result was Active.

Consider `Cc1cn([C@H]2CN(P(=O)(OC[C@@H]3CN(P(=O)(OC[C@@H]4CN(P(=O)(OC[C@@H]5CN(P(=O)(OC[C@@H]6CN(P(=O)(OC[C@@H]7CN(P(=O)(OC[C@@H]8CN(P(=O)(OC[C@@H]9CN(P(=O)(OC[C@@H]%10CN(P(=O)(OC[C@@H]%11CN(P(=O)(OC[C@@H]%12CN(P(=O)(OC[C@@H]%13CN(P(=O)(OC[C@@H]%14CN(P(=O)(OC[C@@H]%15CN(P(=O)(OC[C@@H]%16CN(P(=O)(OC[C@@H]%17CN(P(=O)(OC[C@@H]%18CN(P(=O)(OC[C@@H]%19CNC[C@H](n%20cnc%21c(=O)[nH]c(N)nc%21%20)O%19)N(C)C)C[C@H](n%19ccc(N)nc%19=O)O%18)N(C)C)C[C@H](n%18cnc%19c(N)ncnc%19%18)O%17)N(C)C)C[C@H](n%17cc(C)c(=O)[nH]c%17=O)O%16)N(C)C)C[C@H](n%16cc(C)c(=O)[nH]c%16=O)O%15)N(C)C)C[C@H](n%15cnc%16c(=O)[nH]c(N)nc%16%15)O%14)N(C)C)C[C@H](n%14ccc(N)nc%14=O)O%13)N(C)C)C[C@H](n%13cnc%14c(=O)[nH]c(N)nc%14%13)O%12)N(C)C)C[C@H](n%12ccc(N)nc%12=O)O%11)N(C)C)C[C@H](n%11cnc%12c(=O)[nH]c(N)nc%12%11)O%10)N(C)C)C[C@H](n%10cc(C)c(=O)[nH]c%10=O)O9)N(C)C)C[C@H](n9cc(C)c(=O)[nH]c9=O)O8)N(C)C)C[C@H](n8ccc(N)nc8=O)O7)N(C)C)C[C@H](n7cnc8c(N)ncnc87)O6)N(C)C)C[C@H](n6cnc7c(=O)[nH]c(N)nc76)O5)N(C)C)C[C@H](n5cnc6c(=O)[nH]c(N)nc65)O4)N(C)C)C[C@H](n4ccc(N)nc4=O)O3)N(C)C)C[C@@H](COP(=O)(N(C)C)N3C[C@@H](COP(=O)(N(C)C)N4C[C@@H](COP(=O)(N(C)C)N5CCN(C(=O)CCNC(=O)CCCCCNC(=O)[C@H](CCCNC(=N)N)NC(=O)CCCCCNC(=O)[C@H](CCCNC(=N)N)NC(=O)[C@H](CCCNC(=N)N)NC(=O)CCCCCNC(=O)[C@H](CCCNC(=N)N)NC(=O)[C@H](CCCNC(=N)N)NC(=O)CCCCCNC(=O)[C@H](CCCNC(=N)N)NC(=O)[C@H](CCCNC(=N)N)NC(=O)CCCCCNC(=O)[C@@H](N)CCCNC(=N)N)CC5)O[C@@H](n5ccc(N)nc5=O)C4)O[C@@H](n4ccc(N)nc4=O)C3)O2)c(=O)[nH]c1=O` (stereo partly specified), for which the Activity result with Vero is “Non-toxic”; with HeLa [1], “Toxic”; in the data set on SK-N-MC, “Non-toxic”; with HeLa [2], “Non-toxic”. Also, the outcome in the data set on Poliovirus 1 was inactive.

For the compound `Cc1cn([C@H]2CN(P(=O)(OC[C@@H]3CN(P(=O)(OC[C@@H]4CN(P(=O)(OC[C@@H]5CN(P(=O)(OC[C@@H]6CN(P(=O)(OC[C@@H]7CN(P(=O)(OC[C@@H]8CN(P(=O)(OC[C@@H]9CN(P(=O)(OC[C@@H]%10CN(P(=O)(OC[C@@H]%11CN(P(=O)(OC[C@@H]%12CN(P(=O)(OC[C@@H]%13CN(P(=O)(OC[C@@H]%14CN(P(=O)(OC[C@@H]%15CNC[C@H](n%16cnc%17c(=O)[nH]c(N)nc%17%16)O%15)N(C)C)C[C@H](n%15cc(C)c(=O)[nH]c%15=O)O%14)N(C)C)C[C@H](n%14cc(C)c(=O)[nH]c%14=O)O%13)N(C)C)C[C@H](n%13cnc%14c(N)ncnc%14%13)O%12)N(C)C)C[C@H](n%12cnc%13c(N)ncnc%13%12)O%11)N(C)C)C[C@H](n%11ccc(N)nc%11=O)O%10)N(C)C)C[C@H](n%10cnc%11c(N)ncnc%11%10)O9)N(C)C)C[C@H](n9cc(C)c(=O)[nH]c9=O)O8)N(C)C)C[C@H](n8cnc9c(N)ncnc98)O7)N(C)C)C[C@H](n7cnc8c(=O)[nH]c(N)nc87)O6)N(C)C)C[C@H](n6cc(C)c(=O)[nH]c6=O)O5)N(C)C)C[C@H](n5cnc6c(N)ncnc65)O4)N(C)C)C[C@H](n4cc(C)c(=O)[nH]c4=O)O3)N(C)C)C[C@@H](COP(=O)(N(C)C)N3C[C@@H](COP(=O)(N(C)C)N4C[C@@H](COP(=O)(N(C)C)N5C[C@@H](COP(=O)(N(C)C)N6C[C@@H](COP(=O)(N(C)C)N7C[C@@H](COP(=O)(N(C)C)N8C[C@@H](COP(=O)(N(C)C)N9C[C@@H](COP(=O)(N(C)C)N%10CCN(C(=O)CCNC(=O)CCCCCNC(=O)[C@H](CCCNC(=N)N)NC(=O)CCCCCNC(=O)[C@H](CCCNC(=N)N)NC(=O)[C@H](CCCNC(=N)N)NC(=O)CCCCCNC(=O)[C@H](CCCNC(=N)N)NC(=O)[C@H](CCCNC(=N)N)NC(=O)CCCCCNC(=O)[C@H](CCCNC(=N)N)NC(=O)[C@H](CCCNC(=N)N)NC(=O)CCCCCNC(=O)[C@@H](N)CCCNC(=N)N)CC%10)O[C@@H](n%10cnc%11c(=O)[nH]c(N)nc%11%10)C9)O[C@@H](n9ccc(N)nc9=O)C8)O[C@@H](n8cnc9c(N)ncnc98)C7)O[C@@H](n7ccc(N)nc7=O)C6)O[C@@H](n6ccc(N)nc6=O)C5)O[C@@H](n5ccc(N)nc5=O)C4)O[C@@H](n4cnc5c(N)ncnc54)C3)O2)c(=O)[nH]c1=O` (stereo partly specified), the Activity result is listed as “Non-toxic” with Vero, “Toxic” in the data set with HeLa [1], “Non-toxic” in the data set with SK-N-MC and “Non-toxic” with HeLa [2]. Also, in the data set on Poliovirus 1, the result was inactive.
